Assay results from paper PMC7740640 (Xenobiotica; the fate of foreign compounds in biological …, 2020).
“And” between values parts separate entries of the source, which are not always exact repeats. Equal values may be shown once.

Target: CYP2C19 (Homo sapiens, UniProt P33261)
Experiment: Projected involvement in C152 metabolism in HLM
Format: in vitro ADME
How it was run: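 Calculated values, no new incubations. Each of seven C152-metabolizing P450s has a fractional content in the pooled HLM P450 pool (LC-MS/MS MRM). That fraction is multiplied by its Supersome Vmax (saturation) or by its rate at 30 μM C152 from Hill or Michaelis–Menten parameters. Expected participation (% TNR) is each normalized rate divided by the sum of all seven.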

Chain of CYP2C19 (P33261 whole entry): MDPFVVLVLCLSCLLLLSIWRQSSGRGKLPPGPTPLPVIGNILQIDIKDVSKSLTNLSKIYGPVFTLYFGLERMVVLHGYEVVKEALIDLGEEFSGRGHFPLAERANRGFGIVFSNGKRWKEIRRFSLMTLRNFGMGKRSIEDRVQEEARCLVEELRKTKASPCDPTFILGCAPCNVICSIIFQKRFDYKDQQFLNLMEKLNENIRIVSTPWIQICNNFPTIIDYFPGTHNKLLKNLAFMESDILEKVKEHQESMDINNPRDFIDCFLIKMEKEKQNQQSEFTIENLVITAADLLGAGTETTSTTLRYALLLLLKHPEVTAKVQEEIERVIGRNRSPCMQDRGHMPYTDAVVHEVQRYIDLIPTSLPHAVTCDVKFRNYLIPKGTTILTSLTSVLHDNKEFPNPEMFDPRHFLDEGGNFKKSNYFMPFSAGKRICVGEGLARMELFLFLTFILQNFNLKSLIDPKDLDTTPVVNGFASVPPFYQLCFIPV

CN(C)c1ccc2c(C(F)(F)F)cc(=O)oc2c1 [C152, 7-Dimethylamino-4-trifluromethylcoumarin]
Normalized rate (at 30 μM C152): 0.026 min⁻¹
Expected participation (at 30 μM C152, % TNR): 0.2% and 0.22%
Normalized rate (at saturation of all P450 species): 0.031 min⁻¹
Expected participation (at saturation of all P450 species, % TNR): 0.24%
